ChEMBL document CHEMBL1125796, “Antitumor properties of 2(1H)-pyrimidinone riboside (zebularine) and its fluorinated analogues” (1991)
“And” between values parts separate entries of the source, which are not always exact repeats. Equal values may be shown once.

Columns and labels:
Mus musculus [1] = experiment: Percent increase in life span of drug-treated mice relative to tumored, vehicle treated controls at a dose of 400 mg/kg ip.; assay type: functional
Method in brief: (§1)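 Tumors implanted day 0: B16 melanoma as 0.5 mL of 1:10 brei into BDF1 mice; L1210 or P388 leukemia as 10^6 cells into CDF1 mice, ip or sc. Drug was given in physiologic saline by ip or oral route, QD 1-9. %ILS was calculated against saline-treated tumored controls, with body-weight change difference as the toxicity read-out. Six mice per dose in most experiments.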

Mus musculus [2] = experiment: Antitumor activity against L1210 ttumor in mice, at a dose of 200 mg/kg per ip administration.; assay type: functional; settings: route intraperitoneal
Method in brief: (§2)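 Tumors implanted ip on day 0: B16 melanoma (0.5 mL of 1:10 brei) in BDF1 mice, and L1210 or P388 leukemia (10^6 cells) in CDF1 mice. Compound was given ip in physiologic saline daily on days 1–9. Read-out was % increase in life span versus vehicle-treated tumored controls, with body-weight change difference also recorded. Six mice per dose, three in some P388 groups.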

Mus musculus [3] = experiment: Percent increase in life span of drug-treated mice relative to tumored, vehicle treated controls at a dose of 200 mg/kg ip.; assay type: functional; settings: for ILS at 200 mg/kg: Mus musculus, ip; method in brief: as §1
Mus musculus [4] = experiment: Antitumor activity against L1210 tumor in mice, at a dose of 800 mg/kg per ip administration.; assay type: functional; settings: route intraperitoneal; method in brief: as §2
Mus musculus [5] = experiment: Percent increase in life span of drug-treated mice relative to tumored, vehicle treated controls at a dose of 800 mg/kg ip.; assay type: functional; method in brief: as §1
Mus musculus [6] = experiment: Antitumor activity against L1210 tumor in mice, at a dose of 400 mg/kg per ip administration.; assay type: functional; settings: route intraperitoneal; method in brief: as §2
Mus musculus [7] = experiment: Antitumor activity against P388 tumor in mice, at a dose of 1.67 mg/kg per ip administration.; assay type: functional; settings: route intraperitoneal; method in brief: as §2
Mus musculus [8] = experiment: Percent increase in life span of drug-treated mice relative to tumored, vehicle treated controls at a dose of 3.75 mg/kg ip.; assay type: functional; method in brief: as §1
Mus musculus [9] = experiment: Antitumor activity against L1210 tumor in mice, at a dose of 1.25 mg/kg per ip administration.; assay type: functional; settings: route intraperitoneal; method in brief: as §2
Mus musculus [10] = experiment: Antitumor activity against P388 tumor in mice, at a dose of 2.5 mg/kg per ip administration.; assay type: functional; settings: route intraperitoneal; method in brief: as §2
Mus musculus [11] = experiment: Antitumor activity against L1210 tumor in mice, at a dose of 0.68 mg/kg per ip administration.; assay type: functional; settings: route intraperitoneal; method in brief: as §2
Mus musculus [12] = experiment: Percent increase in life span of drug-treated mice relative to tumored, vehicle treated controls at a dose of 0.68 mg/kg ip.; assay type: functional; method in brief: as §1
Mus musculus [13] = experiment: Antitumor activity against P388 tumor in mice, at a dose of 3.75 mg/kg per ip administration.; assay type: functional; settings: route intraperitoneal; method in brief: as §2
Mus musculus [14] = experiment: Percent increase in life span of drug-treated mice relative to tumored, vehicle treated controls at a dose of 1.67 mg/kg ip.; assay type: functional; method in brief: as §1
Mus musculus [15] = experiment: Percent increase in life span of drug-treated mice relative to tumored, vehicle treated controls at a dose of 2.5 mg/kg ip.; assay type: functional; method in brief: as §1
Mus musculus [16] = experiment: Percent increase in life span of drug-treated mice relative to tumored, vehicle treated controls at a dose of 1.11 mg/kg ip.; assay type: functional; method in brief: as §1
Mus musculus [17] = experiment: Percent increase in life span of drug-treated mice relative to tumored, vehicle treated controls at a dose of 1.25 mg/kg ip.; assay type: functional; method in brief: as §1
Mus musculus [18] = experiment: Antitumor activity against L1210 tumor in mice, at a dose of 1.11 mg/kg per ip administration.; assay type: functional; settings: route intraperitoneal; method in brief: as §2
Mus musculus [19] = experiment: Antitumor activity against P388 tumor in mice, at a dose of 1.11 mg/kg per ip administration.; assay type: functional; settings: route intraperitoneal; method in brief: as §2
Mus musculus [20] = experiment: Antitumor activity against L1210 tumor in mice, at a dose of 2.5 mg/kg per ip administration.; assay type: functional; settings: route intraperitoneal; method in brief: as §2
Mus musculus [21] = experiment: Antitumor activity against L1210 tumor in mice, at a dose of 1.67 mg/kg per ip administration.; assay type: functional; settings: route intraperitoneal; method in brief: as §2
Mus musculus [22] = experiment: Antitumor activity against L1210 tumor in mice, at a dose of 500 mg/kg peroral administration in the presence of 10 mg/kg of zebularine.; assay type: functional
Mus musculus [23] = experiment: Percent increase in life span of drug-treated mice relative to tumored, vehicle treated controls at a dose of 500 mg/kg oral treatment; assay type: functional
Method in brief: (§3)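 CDF1 mice were implanted ip with 10^6 L1210 cells on day 0. Oral treatment was given on day 1 only, 24 h after implantation. In combinations, the deaminase inhibitor was given as two 250 mg/kg doses 30 min apart, as one dose immediately before ara-C, or as half the dose 30 min before and half immediately after ara-C. %ILS was calculated versus vehicle-treated tumored controls.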

Mus musculus [24] = experiment: Antitumor activity against L1210 tumor in mice, at a dose of 500 mg/kg peroral administration.; assay type: functional; settings: route oral
Method in brief: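 CDF1 mice received L1210 leukemia ip. Treatment was oral on day 1 only, 24 h after implantation, with ara-C at 500 mg/kg. Zebularine was given as a single dose immediately before ara-C, or as divided doses (e.g. 2 × 250 mg/kg 30 min apart, or half 30 min before and half immediately after). Read-out was % increase in life span.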

Mus musculus [25] = experiment: Percent increase in life span of drug-treated mice relative to tumored, vehicle treated controls at a dose of 500 mg/kg orally in the presence of 500 mg/kg of zebularine.; assay type: functional; settings: po; method in brief: as §3
Mus musculus [26] = experiment: Antitumor activity against L1210 tumor in mice, at a dose of 500 mg/kg peroral administration in the presence of 100 mg/kg of zebularine.; assay type: functional
Mus musculus [27] = experiment: Percent increase in life span of drug-treated mice relative to tumored, vehicle treated controls at a dose of 100 mg/kg oral treatment; assay type: functional; method in brief: as §3
Mus musculus [28] = experiment: Percent increase in life span of drug-treated mice relative to tumored, vehicle treated controls at a dose of 6.25 mg/kg ip.; assay type: functional; method in brief: as §1
Mus musculus [29] = experiment: Percent increase in life span of drug-treated mice relative to tumored, vehicle treated controls at a dose of 3.13 mg/kg ip.; assay type: functional; method in brief: as §1
Mus musculus [30] = experiment: Antitumor activity against B16 tumor in mice, at a dose of 800 mg/kg per ip administration.; assay type: functional; settings: route intraperitoneal; method in brief: as §2
Mus musculus [31] = experiment: (§4) Antitumor activity against P388 tumor in mice, at a dose of 400 mg/kg per ip administration.; assay type: functional; settings: route intraperitoneal; method in brief: as §2
Mus musculus [32] = experiment: as §4; assay type: functional; settings: route intraperitoneal; method in brief: as §2; remark: listed apart in the source
Mus musculus [33] = experiment: Antitumor activity against […] tumor in mice, at a dose of 400 mg/kg per ip administration.; assay type: functional; settings: route intraperitoneal; method in brief: as §2
Mus musculus [34] = experiment: Percent increase in life span of drug-treated mice relative to tumored, vehicle treated controls at a dose of 1600 mg/kg orally.; settings: oral
Mus musculus [35] = experiment: Antitumor activity against ara-c resistance L1210 tumor in mice, at a dose of 800 mg/kg per ip administration.; assay type: functional; settings: route intraperitoneal
Method in brief: (§5)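 An ara-C-resistant L1210 leukemia line (10^6 cells) was implanted ip on day 0 in CDF1 mice. Compound was given ip in physiologic saline daily on days 1–9. Read-out was % increase in life span versus saline-treated tumored controls, plus body-weight change difference.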

Mus musculus [36] = experiment: Antitumor activity against P388 tumor in mice, at a dose of 200 mg/kg per ip administration.; assay type: functional; settings: route intraperitoneal; method in brief: as §2
Mus musculus [37] = experiment: Percent increase in life span of drug-treated mice relative to tumored, vehicle treated controls at a dose of 800 mg/kg oral administration
Mus musculus [38] = experiment: Antitumor activity against B16 tumor in mice, at a dose of 200 mg/kg per ip administration.; assay type: functional; settings: route intraperitoneal; method in brief: as §2
Mus musculus [39] = experiment: Antitumor activity against ara-c resistance L1210 tumor in mice, at a dose of 200 mg/kg per ip administration.; assay type: functional; settings: route intraperitoneal; method in brief: as §5
Mus musculus [40] = experiment: Antitumor activity against ara-c resistance L1210 tumor in mice, at a dose of 400 mg/kg per ip administration.; assay type: functional; settings: route intraperitoneal; method in brief: as §5
Mus musculus [41] = experiment: Percent increase in life span of drug-treated mice relative to tumored, vehicle treated controls at a dose of 600 mg/kg ip.; assay type: functional; method in brief: as §1
Mus musculus [42] = experiment: Antitumor activity against B16 tumor in mice, at a dose of 400 mg/kg per ip administration.; assay type: functional; settings: route intraperitoneal; method in brief: as §2
Mus musculus [43] = experiment: Percent increase in life span of drug-treated mice relative to tumored, vehicle treated controls at a dose of 800 mg/kg, ip administration
Mus musculus [44] = experiment: Antitumor activity against P388 tumor in mice, at a dose of 600 mg/kg per ip administration.; assay type: functional; settings: route intraperitoneal; method in brief: as §2
Mus musculus [45] = experiment: Antitumor activity against L1210 tumor in mice, at a dose of 1600 mg/kg per oral administration.

## O=c1ncccn1[C@@H]1O[C@H](CO)[C@@H](O)[C@@H]1F
Mus musculus [1]; Mus musculus, ip
  ILS at 400 mg/kg: 37%
Mus musculus [2]
  Weight change difference: 1 g
Mus musculus [3]
  ILS at 200 mg/kg: 31%
Mus musculus [4]
  Weight change difference: 1 g
Mus musculus [5]; Mus musculus, ip
  ILS at 800 mg/kg: 43%
Mus musculus [6]
  Weight change difference: 0 g

## O=c1ncc(F)cn1C1O[C@H](CO)[C@@H](O)[C@H]1O (some centres undefined)
Mus musculus [7]
  Weight change difference: -2 g
Mus musculus [8]
  ILS at 3.75 mg/kg: 60%
Mus musculus [9]
  Weight change difference: 0 g
Mus musculus [10]
  Weight change difference: -2 g
Mus musculus [11]
  Weight change difference: 0 g
Mus musculus [12]
  ILS at 0.68 mg/kg: 62%
Mus musculus [13]
  Weight change difference: -2 g
Mus musculus [14]
  ILS: 118% and 45% and 50%
Mus musculus [15]
  ILS: 137% [middle of 4 runs]
Mus musculus [16]
  ILS: 75% and 50%
Mus musculus [17]
  ILS at 1.25 mg/kg: 75%
Mus musculus [18]
  Weight change difference: 0 g
Mus musculus [19]
  Weight change difference: -1 g
Mus musculus [20]
  Weight change difference: -1 g and -2 g
Mus musculus [21]
  Weight change difference: -1 g

## Nc1ccn([C@@H]2O[C@H](CO)[C@@H](O)[C@@H]2O)c(=O)n1 [CYTARABINE]
Mus musculus [22]
  Weight change difference: -2.2 g
Mus musculus [23]
  ILS: 44% and 74% and 80%
Mus musculus [24]
  Weight change difference: -0.5 g
Mus musculus [25]
  ILS at 500 mg/kg: 74%
Mus musculus [26]
  Weight change difference: -1 g
Mus musculus [27]; 100 mg/kg
  ILS: 68%
Mus musculus [27]; Mus musculus, po
  ILS at 100 mg/kg: 68%

## OC[C@H]1O[C@@H](n2cnc3cncnc32)[C@H](O)[C@@H]1O [NEBULARINE]
Mus musculus [28]; 6.25 mg/kg
  ILS: 34%
Mus musculus [28]; Mus musculus, ip
  ILS at 6.25 mg/kg: 40%
Mus musculus [29]; 3.13 mg/kg
  ILS: 52%
Mus musculus [29]; Mus musculus, ip
  ILS at 3.13 mg/kg: 60%

## O=c1ncccn1[C@@H]1O[C@H](CO)[C@@H](O)[C@H]1O [ZEBULARINE]
Mus musculus [30]
  Weight change difference: 0 g
Mus musculus [31]
  Weight change difference: -1.2 g
Mus musculus [1]; 400 mg/kg
  ILS: 66% [middle of 7 runs]
Mus musculus [32]
  Weight change difference: -2.3 g
Mus musculus [33]
  Weight change difference: -2.1 g
Mus musculus [34]
  ILS at 1600 mg/kg: 112%
Mus musculus [35]
  Weight change difference: -3.4 g
Mus musculus [3]; 200 mg/kg
  ILS: 34% and 25% and 40%
Mus musculus [3]
  ILS at 200 mg/kg: 36%
Mus musculus [36]
  Weight change difference: -2 g and -0.7 g
Mus musculus [37]
  ILS at 800 mg/kg: 81%
Mus musculus [38]
  Weight change difference: -0.5 g
Mus musculus [4]
  Weight change difference: -2.8 g
Mus musculus [5]; 800 mg/kg
  ILS: 77% [middle of 5 runs]
Mus musculus [6]
  Weight change difference: -0.4 g
Mus musculus [39]
  Weight change difference: -1.6 g
Mus musculus [40]
  Weight change difference: -1.8 g
Mus musculus [41]
  ILS at 600 mg/kg: 45%
Mus musculus [42]
  Weight change difference: -0.1 g and -0.2 g
Mus musculus [43]
  ILS at 800 mg/kg: 110%
Mus musculus [44]
  Weight change difference: -1.3 g
Mus musculus [45]
  Weight change difference: -2.3 g
